Activity calls are given as the source filed them. The rule behind the calls is not given here.
Columns and labels:
MDA-MB-231 = assay: Antitumor activity against human MDA-MB-231 cells xenografted in gamma-irradiation induced RH-rnu/rnu athymic rat assessed as tumor growth inhibition at 0.2 mg/kg, po administered once daily for 2 weeks and measured on day 14 relative to control; format: functional; conditions: MDA-MB-231, light or radiation study, 336 h, read-out: TGI
How it was run: (§1)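 Rats were γ-irradiated with 7 Gy whole body, and 24 h later received s.c. tumor cells. Fragments (20-30 mg) from ~1,500 mm3 tumors were then implanted s.c. into irradiated athymic rats. Oral dosing at 0.2 or 1 mg/kg or vehicle ran once daily for 2 weeks from day 0. Tumors were measured with calipers twice weekly (length×width²×0.5). TGI% was taken versus vehicle on day 14 (BxPC-3: day 13), with an unpaired t test on RTV.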

NCI-H460 = assay: Antitumor activity against human NCI-H460 cells xenografted in gamma-irradiation induced RH-rnu/rnu athymic rat assessed as tumor growth inhibition at 0.2 mg/kg, po administered once daily for 2 weeks and measured on day 14 relative to control; format: functional; conditions: NCI-H460, light or radiation study, 336 h, read-out: TGI; how it was run: as §1
Calu-6 [1] = assay: Antitumor activity against human Calu-6 cells xenografted in RH-rnu/rnu athymic rat assessed as capillary permeability in tumor measured on day 21 by DCE-MRI analysis; format: functional, cell-based
A549 [2] = assay: Antitumor activity against human A549 cells xenografted in F344/N Jcl-rnu athymic rat assessed as increase in percentage of necrotic areas in tumor by H and E staining based assay
[3] = Apparent oral volume of distribution in F344/N JcL-rnu athymic rat at 5 mg/kg, po measured upto 72 hrs by HPLC-MS/MS analysis; format: ADME, organism-based; conditions: in vivo
How it was run: (§2)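 Female F344/N JcL-rnu rats, four per group, single p.o. dose suspended in 0.5% methyl cellulose. Tail-vein blood sampled at set times to 72 h. Serum spiked with internal standard, deproteinated with acetonitrile, analysed by HPLC-MS/MS. Parameters derived by noncompartmental analysis.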

[4] = AUC (0-infinity) in F344/N JcL-rnu athymic rat at 0.04 mg/kg, po measured upto 72 hrs by HPLC-MS/MS analysis; format: ADME, organism-based; conditions: in vivo
How it was run: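 Female athymic rats, four per group, given a single oral dose suspended in 0.5% methyl cellulose in water. Tail-vein blood was drawn at set times up to 72 h. Serum was spiked with internal standard, deproteinated with acetonitrile and analysed by HPLC-MS/MS. AUCinf came from noncompartmental analysis.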

Calu-6 [5] = assay: Antitumor activity against human Calu-6 cells xenografted in gamma-irradiation induced RH-rnu/rnu athymic rat assessed as tumor growth inhibition at 1.0 mg/kg, po administered once daily for 2 weeks and measured on day 14 relative to control; format: functional; conditions: Calu-6, light or radiation study, 336 h, read-out: TGI; how it was run: as §1
[6] = Antitumor activity against human CGL-9 cells xenografted in gamma-irradiation induced RH-rnu/rnu athymic rat assessed as tumor growth inhibition at 0.2 mg/kg, po administered once daily for 2 weeks and measured on day 14 relative to control; format: functional; conditions: CGL-9, light or radiation study, 336 h, read-out: TGI; how it was run: as §1
[7] = Apparent oral volume of distribution in F344/N JcL-rnu athymic rat at 0.2 mg/kg, po measured upto 72 hrs by HPLC-MS/MS analysis; format: ADME, organism-based; conditions: in vivo; how it was run: as §2
OVCAR-3 = assay: Antitumor activity against human OVCAR-3 cells xenografted in gamma-irradiation induced RH-rnu/rnu athymic rat assessed as tumor growth inhibition at 0.2 mg/kg, po administered once daily for 2 weeks and measured on day 14 relative to control; format: functional; conditions: OVCAR-3, light or radiation study, 336 h, read-out: TGI; how it was run: as §1
[8] = biological target: Tyrosine-protein kinase JAK2 (Homo sapiens, UniProt O60674); assay: Inhibition of Jak2 (unknown origin) in presence of ATP
[9] = biological target: Mitogen-activated protein kinase 3 (Homo sapiens, UniProt P27361); assay: Inhibition of ERK1 phosphorylation in bFGF-stimulated serum-starved human HUVEC cells by immunoblotting analysis; format: cell-based
[10] = biological target: Mitogen-activated protein kinase 1 (Homo sapiens, UniProt P28482); assay: Inhibition of ERK2 phosphorylation in bFGF-stimulated serum-starved human HUVEC cells by immunoblotting analysis; format: cell-based
Calu-6 [11] = assay: Antitumor activity against human Calu-6 cells xenografted in gamma-irradiation induced RH-rnu/rnu athymic rat assessed as tumor growth inhibition at 0.2 mg/kg, po administered once daily for 2 weeks and measured on day 14 relative to control; format: functional; conditions: Calu-6, light or radiation study, 336 h, read-out: TGI; how it was run: as §1
[12] = Tmax in F344/N JcL-rnu athymic rat at 0.2 mg/kg, po measured upto 72 hrs by HPLC-MS/MS analysis; format: ADME, organism-based; conditions: in vivo; how it was run: as §2
[13] = Half life in F344/N JcL-rnu athymic rat at 0.2 mg/kg, po measured upto 72 hrs by HPLC-MS/MS analysis; format: ADME, organism-based; conditions: in vivo; how it was run: as §2
LS174T = assay: Antitumor activity against human LS174T cells xenografted in gamma-irradiation induced RH-rnu/rnu athymic rat assessed as tumor growth inhibition at 1.0 mg/kg, po administered once daily for 2 weeks and measured on day 14 relative to control; format: functional; conditions: light or radiation study, 336 h, read-out: TGI; how it was run: as §1
[14] = Cmax in F344/N JcL-rnu athymic rat at 1 mg/kg, po measured upto 72 hrs by HPLC-MS/MS analysis; format: ADME, organism-based; conditions: in vivo; how it was run: as §2
HUVEC = assay: Antiproliferative activity against VEGF-induced human HUVEC cells assessed as cell viability incubated for 72 hrs by WST-1 assay
[15] = Apparent oral clearance in F344/N JcL-rnu athymic rat at 0.2 mg/kg, po measured upto 72 hrs by HPLC-MS/MS analysis; format: ADME, organism-based; conditions: in vivo; how it was run: as §2
A549 [16] = assay: Antitumor activity against human A549 cells xenografted in F344/N Jcl-rnu athymic rat assessed as tumor regression at 0.2 mg/kg, po relative to control
ZR-75-1 = assay: Antitumor activity against human ZR-75-1 cells xenografted in gamma-irradiation induced RH-rnu/rnu athymic rat assessed as tumor growth inhibition at 1.0 mg/kg, po administered once daily for 2 weeks and measured on day 14 relative to control; format: functional; conditions: ZR-75-1, light or radiation study, 336 h, read-out: TGI
LoVo = assay: Antitumor activity against human LoVo cells xenografted in gamma-irradiation induced RH-rnu/rnu athymic rat assessed as tumor growth inhibition at 0.2 mg/kg, po administered once daily for 2 weeks and measured on day 14 relative to control; format: functional; conditions: light or radiation study, 336 h, read-out: TGI; how it was run: as §1
[17] = biological target: Fibroblast growth factor receptor 4 (Homo sapiens, UniProt P22455); assay: Inhibition of FGFR-4 (unknown origin) in presence of ATP
DU-145 = assay: Antitumor activity against human DU-145 cells xenografted in gamma-irradiation induced RH-rnu/rnu athymic rat assessed as tumor growth inhibition at 0.2 mg/kg, po administered once daily for 2 weeks and measured on day 14 relative to control; format: functional; conditions: DU-145, light or radiation study, 336 h, read-out: TGI; how it was run: as §1
SK-OV-3 = assay: Antitumor activity against human SK-OV-3 cells xenografted in gamma-irradiation induced RH-rnu/rnu athymic rat assessed as tumor growth inhibition at 0.2 mg/kg, po administered once daily for 2 weeks and measured on day 14 relative to control; format: functional; conditions: SK-OV-3, light or radiation study, 336 h, read-out: TGI

Fibroblast growth factor receptor 4, sequence (P22455 whole entry): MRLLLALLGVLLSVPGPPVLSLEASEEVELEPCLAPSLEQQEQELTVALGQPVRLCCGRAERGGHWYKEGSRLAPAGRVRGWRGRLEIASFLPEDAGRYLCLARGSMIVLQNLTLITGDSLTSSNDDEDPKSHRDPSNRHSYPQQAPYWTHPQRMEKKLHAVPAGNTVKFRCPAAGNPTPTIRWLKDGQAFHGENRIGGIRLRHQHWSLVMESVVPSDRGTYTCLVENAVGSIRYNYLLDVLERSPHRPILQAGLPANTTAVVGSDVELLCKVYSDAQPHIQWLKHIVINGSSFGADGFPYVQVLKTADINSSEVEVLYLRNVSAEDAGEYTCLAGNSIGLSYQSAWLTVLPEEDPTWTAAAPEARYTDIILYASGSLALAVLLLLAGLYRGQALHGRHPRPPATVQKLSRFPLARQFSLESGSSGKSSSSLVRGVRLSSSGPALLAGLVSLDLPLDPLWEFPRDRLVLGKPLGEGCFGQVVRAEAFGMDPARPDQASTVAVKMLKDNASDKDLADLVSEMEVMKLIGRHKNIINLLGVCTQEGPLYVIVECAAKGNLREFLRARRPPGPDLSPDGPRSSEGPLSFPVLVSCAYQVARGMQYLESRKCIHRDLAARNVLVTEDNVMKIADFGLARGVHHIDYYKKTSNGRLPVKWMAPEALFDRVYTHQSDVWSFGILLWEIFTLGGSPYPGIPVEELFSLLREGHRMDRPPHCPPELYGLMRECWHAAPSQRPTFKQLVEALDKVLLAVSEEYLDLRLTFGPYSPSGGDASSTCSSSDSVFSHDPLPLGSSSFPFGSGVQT
Tyrosine-protein kinase JAK2, sequence (O60674 whole entry): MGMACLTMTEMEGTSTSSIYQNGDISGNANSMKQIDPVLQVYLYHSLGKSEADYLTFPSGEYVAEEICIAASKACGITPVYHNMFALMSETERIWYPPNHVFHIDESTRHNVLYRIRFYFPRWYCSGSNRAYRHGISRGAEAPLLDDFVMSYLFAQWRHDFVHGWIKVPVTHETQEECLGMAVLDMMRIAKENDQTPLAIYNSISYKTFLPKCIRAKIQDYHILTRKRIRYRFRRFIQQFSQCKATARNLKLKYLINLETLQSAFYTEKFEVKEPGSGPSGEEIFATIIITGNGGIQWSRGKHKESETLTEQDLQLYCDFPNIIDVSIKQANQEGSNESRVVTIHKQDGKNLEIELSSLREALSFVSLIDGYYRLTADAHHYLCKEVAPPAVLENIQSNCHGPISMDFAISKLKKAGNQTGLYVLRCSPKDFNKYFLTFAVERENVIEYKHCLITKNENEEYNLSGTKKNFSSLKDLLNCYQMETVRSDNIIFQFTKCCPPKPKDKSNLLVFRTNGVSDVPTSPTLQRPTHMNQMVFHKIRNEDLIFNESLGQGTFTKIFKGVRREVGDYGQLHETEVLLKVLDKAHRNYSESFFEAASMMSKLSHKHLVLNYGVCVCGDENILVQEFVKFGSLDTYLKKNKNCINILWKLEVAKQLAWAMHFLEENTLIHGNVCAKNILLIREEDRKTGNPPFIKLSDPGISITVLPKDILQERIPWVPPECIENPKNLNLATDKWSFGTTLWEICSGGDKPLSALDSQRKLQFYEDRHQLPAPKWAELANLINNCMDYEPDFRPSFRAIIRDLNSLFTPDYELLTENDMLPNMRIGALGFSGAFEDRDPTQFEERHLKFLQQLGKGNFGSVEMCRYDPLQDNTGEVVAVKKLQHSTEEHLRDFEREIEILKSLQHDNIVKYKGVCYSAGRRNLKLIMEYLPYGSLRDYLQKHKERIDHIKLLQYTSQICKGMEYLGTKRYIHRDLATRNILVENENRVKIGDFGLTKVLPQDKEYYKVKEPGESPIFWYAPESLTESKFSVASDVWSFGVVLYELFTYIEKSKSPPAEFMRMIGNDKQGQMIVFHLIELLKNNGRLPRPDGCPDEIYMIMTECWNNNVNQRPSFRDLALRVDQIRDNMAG
Mitogen-activated protein kinase 3, sequence (P27361 whole entry): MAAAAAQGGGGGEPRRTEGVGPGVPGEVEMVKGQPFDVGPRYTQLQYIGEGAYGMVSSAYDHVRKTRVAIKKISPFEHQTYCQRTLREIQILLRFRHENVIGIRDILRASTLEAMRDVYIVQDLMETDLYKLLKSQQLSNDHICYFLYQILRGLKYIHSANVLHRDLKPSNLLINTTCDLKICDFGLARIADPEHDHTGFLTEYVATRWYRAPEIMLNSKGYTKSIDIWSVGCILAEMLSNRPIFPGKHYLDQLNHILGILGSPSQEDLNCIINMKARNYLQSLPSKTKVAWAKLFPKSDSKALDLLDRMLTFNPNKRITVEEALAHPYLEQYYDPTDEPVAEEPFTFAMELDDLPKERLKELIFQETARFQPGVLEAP
Mitogen-activated protein kinase 1, sequence (P28482 whole entry): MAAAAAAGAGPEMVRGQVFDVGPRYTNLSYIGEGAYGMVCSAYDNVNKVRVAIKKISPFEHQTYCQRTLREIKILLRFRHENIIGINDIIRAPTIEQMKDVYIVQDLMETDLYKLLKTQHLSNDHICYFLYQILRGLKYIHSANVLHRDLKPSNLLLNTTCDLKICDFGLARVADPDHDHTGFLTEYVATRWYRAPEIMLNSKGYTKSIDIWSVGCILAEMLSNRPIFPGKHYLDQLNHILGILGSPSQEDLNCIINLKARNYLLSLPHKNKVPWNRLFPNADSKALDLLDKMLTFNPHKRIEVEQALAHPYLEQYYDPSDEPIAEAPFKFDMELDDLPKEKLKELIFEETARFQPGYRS

For `COc1cc2nccc(Oc3ccc(NC(=O)Nc4cc(C)on4)c(Cl)c3)c2cc1OC` [TIVOZANIB], the inhibition in vivo at 0.2 mg/kg (MDA-MB-231) was 77%, the inhibition in vivo at 0.2 mg/kg (NCI-H460) was 68.8% and the Activity (Calu-6 [1]) was “inactive”. For the same compound, the Activity (A549 [2]) was “Active”, the Vd/F [3] was 1.29 L/kg and the AUC(0-inf) [4] was 340 ng·h/mL. The inhibition in vivo at 1 mg/kg (Calu-6 [5]) was 99.2%, the inhibition in vivo at 0.2 mg/kg [6] was 46% and the Vd/F [7] was 1.4 L/kg. For the same compound, the inhibition in vivo at 0.2 mg/kg (OVCAR-3) was 25%, the IC50 [8] was greater than 1000 nM and the inhibition [9] was “inactive”. For the same compound, the inhibition [10] was “inactive”, the inhibition in vivo at 0.2 mg/kg (Calu-6 [11]) was 44.1% and the Tmax [12] was 2.63 h. For the same compound, the half-life [13] was 467 min, the inhibition in vivo at 1 mg/kg (LS174T) was 99.7% and the Cmax [14] was 484 ng/mL. For the same compound, the IC50 (HUVEC) was 0.67 nM, the CL/F [15] was 2.07 mL/min/kg and the tumor regression % at 0.2 mg/kg (A549 [16]) was 2%. For the same compound, the inhibition in vivo at 1 mg/kg (ZR-75-1) was 94.3%, the inhibition in vivo at 0.2 mg/kg (LoVo) was 60.3% and the IC50 [17] was greater than 1000 nM. It also gave an inhibition in vivo at 0.2 mg/kg (DU-145) of 90.6% and an inhibition in vivo at 0.2 mg/kg (SK-OV-3) of 93.4%.

From ChEMBL document CHEMBL5661970 (Cancer Res, 2006)
